ChEMBL document CHEMBL1122670, “Synthesis of previously inaccessible quinazolines and 1,4-benzodiazepines as potential anticonvulsants” (J Med Chem, 1984)

How the values were obtained:
Mus musculus [1] = experiment: Effective dose (ED50) was determined (at 4hi)n sc Met (pentylenetetrazole) seizure threshold test; type: functional
Outline: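 ADD Program screen in mice. Doses of 30, 100, 300 and 600 mg/kg were given, four animals per dose, with tests at 30 min and at 4 h. sc Met endpoint: no threshold seizure (single clonic spasm of 5 s) after an sc convulsant dose 99 of pentylenetetrazol. Rotorod assessed acute neurotoxicity. ED50/TD50 were estimated graphically; Litchfield-Wilcoxon 95% confidence limits were added for selected cases.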

Mus musculus [2] = experiment: Evaluated for seizure threshold test at a dose 300 mg/kg &MMT is the maximal metrazole threshold to tonic flexion.; type: functional
Outline: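 0.5% pentylenetetrazol (with 0.9% NaCl and 0.001% heparin) was infused into a lateral tail vein at 6.31 μL/s. Time to 3 s of persistent clonus (MST) or hindlimb tonic flexion (MMT) was converted to mg/kg infused. Tested at 0.5 h (some at 4 h or 1 h). Results are % change from controls, by Student's t test.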

[3] = Compound was determined in rotarod test and expressed as TD50; type: ADME, organism-based; details: mouse, in vivo
Outline: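 ADD Program screen in mice. Doses of 30, 100, 300 and 600 mg/kg were given, four animals per dose, with tests at 30 min and at 4 h. sc Met endpoint: no threshold seizure (single clonic spasm of 5 s) after an sc convulsant dose 99 of pentylenetetrazol. Rotorod assessed acute neurotoxicity.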

Mus musculus [4] = experiment: Evaluated for seizure threshold test at a dose 300 mg/kg &MST is the metrazole seizure threshold to persistent clonus; type: functional
Outline: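 At 0.5 h (some at 1 or 4 h), 0.5% pentylenetetrazol in 0.9% NaCl with 0.001% heparin was infused into the tail vein at 6.31 μL/s. Time to 3 s persistent clonus (MST) or tonic flexion (MMT) was converted to mg/kg, reported as % change vs controls, Student's t test.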

## Cc1cc2c(c(C#N)c1C)NC(=O)NC2c1ccccc1 (centres undefined)
Mus musculus [1]
  ED50: 600 mg/kg
Mus musculus [2]
  Change: 22%
[3]
  TD50: > 1000 mg/kg
Mus musculus [4]
  Change: 36%
